Measured values pooled from the literature.
Each line is one published result; the experiments were not run side by side.
Target: cGMP-dependent protein kinase 2 (PRKG2, Homo sapiens, UniProt Q13237)
Residues used in one study (Q13237 1-762): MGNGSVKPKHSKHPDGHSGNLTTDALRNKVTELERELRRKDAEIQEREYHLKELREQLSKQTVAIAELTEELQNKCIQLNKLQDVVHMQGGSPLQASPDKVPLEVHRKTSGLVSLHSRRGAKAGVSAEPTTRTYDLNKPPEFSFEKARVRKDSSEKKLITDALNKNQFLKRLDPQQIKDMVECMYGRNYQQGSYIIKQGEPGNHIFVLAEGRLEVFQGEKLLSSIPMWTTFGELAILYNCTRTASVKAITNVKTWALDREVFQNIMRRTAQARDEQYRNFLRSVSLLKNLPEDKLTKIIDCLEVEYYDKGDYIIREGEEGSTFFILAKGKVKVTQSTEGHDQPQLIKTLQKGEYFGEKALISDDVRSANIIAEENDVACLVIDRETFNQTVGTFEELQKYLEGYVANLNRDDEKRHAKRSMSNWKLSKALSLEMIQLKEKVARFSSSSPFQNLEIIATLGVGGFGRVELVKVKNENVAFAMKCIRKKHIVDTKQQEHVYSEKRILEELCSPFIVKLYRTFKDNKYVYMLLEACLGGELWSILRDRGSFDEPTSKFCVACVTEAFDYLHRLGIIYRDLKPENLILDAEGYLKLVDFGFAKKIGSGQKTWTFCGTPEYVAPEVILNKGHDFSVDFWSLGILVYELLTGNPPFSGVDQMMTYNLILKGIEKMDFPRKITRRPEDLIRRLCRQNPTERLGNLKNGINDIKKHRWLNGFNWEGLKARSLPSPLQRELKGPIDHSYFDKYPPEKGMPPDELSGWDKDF

Structure (SMILES)	effect on	technique	concentration	remaining binding
Cc1cnc(Nc2ccc(C(=O)N3CCC(N4CCCC4)CC3)cc2)nc1-c1cc2ccccc2s1	binding	competition with immobilised ligand	1 µM	2.8%
C[C@@H]1CCN(c2nccc(-c3cnn4ncccc34)n2)C1	binding	–	1 µM	81%
C[C@@H](c1ccc(-n2cnc3c(N)ncnc32)cc1)N1CCc2nn(C)c(Cc3ccccc3)c2C1=O	binding	competition with immobilised ligand	0.1 µM	73%
Cn1nc(C(=O)NCc2ccc(C(=O)O)cc2)cc1-c1ccc2[nH]ccc2c1	cell-free assay	competition with immobilised ligand	0.1 µM	78%
O=C(c1ccc(Nc2nccc(-c3cc4ccccc4s3)n2)cc1)N1CCC(N2CCCC2)CC1	binding	competition with immobilised ligand	1 µM	33%
F[C@@H]1CCN(c2nccc(-c3cnn4ncccc34)n2)C1	binding	–	1 µM	93%
COc1cnc(Nc2cccc(S(N)(=O)=O)c2)nc1N1CCN(c2ccccc2)C(=O)C1	binding	competition with immobilised ligand	1 µM	100%
Nc1cnc(N2CCc3cc(S(=O)(=O)Nc4c(F)cc(Cl)cc4F)cc(N4CCCC4=O)c32)nc1	cell-free assay	competition with immobilised ligand	1 µM	84%
CC1CCCN1c1nccc(-c2cnn3ncccc23)n1 (stereo not shown)	binding	–	1 µM	97%
O=C(NCC1CCOCC1)c1n[nH]cc1NC(=O)c1c(F)cccc1F	binding	competition with immobilised ligand	1 µM	88%
Cc1cnn2ncc(-c3ccnc(N(C)C)n3)c2c1	binding	–	1 µM	98%
CCC(=N\O)/C(C)=C/c1ccc(F)cc1	cell-free assay	competition with immobilised ligand	1 µM	79%
CN(C)c1nccc(-c2cnn3ncccc23)n1	binding	–	1 µM	100%
CCS(=O)(=O)c1cc2cc(C[C@@](O)(CC(C)(C)c3ccc(F)cc3C(N)=O)C(F)(F)F)[nH]c2cn1	cell-free assay	competition with immobilised ligand	1 µM	86%
N[C@@H]1CCN(c2nccc(-c3cnn4ncccc34)n2)C1	binding	–	1 µM	100%
NS(=O)(=O)c1cc(NC(=O)C2(c3ccccc3Cl)CC2)ccc1Oc1cccc(Cl)c1	cell-free assay	competition with immobilised ligand	1 µM	100%
CN(CCCC(F)(F)F)c1nccc(-c2cnn3ncccc23)n1	binding	–	1 µM	96%
O=C(c1ccc(Nc2ncc(Cl)c(-c3cc4ccccc4s3)n2)cc1)N1CCC(N2CCCC2)CC1	binding	competition with immobilised ligand	1 µM	13%
O=C1NC(c2ccccn2)Sc2ccccc21 (stereo not shown)	cell-free assay	competition with immobilised ligand	1 µM	90%
COc1ncc2cc3ccccc3nc2c1C#N	cell-free assay	competition with immobilised ligand	5 µM	100%
CN(C)C(=O)Cn1cc(-c2nc(C3(c4ccc(-c5cnc(N)nc5)cc4)CC3)no2)cn1	cell-free assay	competition with immobilised ligand	1 µM	100%
FC(F)(F)Oc1cccc(-c2cnc3ccc(-c4ccncc4)nn23)c1	cell-free assay	competition with immobilised ligand	5 µM	88%
